Ki, half-life and t1/2 data for 18 compounds are collected here from ChEMBL document CHEMBL1155070, “New endomorphin analogues containing alicyclic beta-amino acids: influence on bioactive conformation and pharmacological profile” (J Med Chem, 2008).

SMILES strings stand for the structures. Where only a bound is given, the exact number is not on record here.

The target of data set [1] is Delta-type opioid receptor (Rattus norvegicus, UniProt P33533). Kind of data set: Displacement of [3H]Ile5,6deltorphin-2 from delta opioid receptor in Wistar rat brain. Summed up: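 Competition binding on crude male Wistar rat forebrain membranes (0.2-0.5 mg protein/tube) in 50 mM Tris-HCl pH 7.4. Filtration, scintillation counting. Ki from nonlinear fit plus Cheng-Prusoff. Mean ± SEM, ≥3 independent runs in duplicate.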

Data set [2] is described as follows: (§1) Half life in rat brain membrane homogenate. It counts as ADME.
The species named for the next data set is Rattus norvegicus. The data set is described as §1. In kind it is ADME.

Chain of Delta-type opioid receptor (P33533 whole entry): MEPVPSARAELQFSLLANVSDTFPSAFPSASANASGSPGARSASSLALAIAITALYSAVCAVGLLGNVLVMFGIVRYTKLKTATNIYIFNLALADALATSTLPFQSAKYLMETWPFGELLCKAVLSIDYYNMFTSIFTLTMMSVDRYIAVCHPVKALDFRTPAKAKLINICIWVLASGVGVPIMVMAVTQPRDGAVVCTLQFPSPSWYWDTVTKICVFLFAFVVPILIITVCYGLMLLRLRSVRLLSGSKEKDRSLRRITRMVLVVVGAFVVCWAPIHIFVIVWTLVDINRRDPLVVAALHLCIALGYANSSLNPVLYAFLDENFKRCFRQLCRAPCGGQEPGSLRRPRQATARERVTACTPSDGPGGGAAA

`NC(=O)[C@H](Cc1ccccc1)NC(=O)[C@H](Cc1ccccc1)NC(=O)[C@@H]1CCC[C@@H]1NC(=O)[C@@H](N)Cc1ccc(O)cc1` returned a Ki in data set [1] of over 10 µM.
The compound `NC(=O)[C@H](Cc1ccccc1)NC(=O)[C@H](Cc1ccccc1)NC(=O)[C@H]1CCC[C@H]1NC(=O)[C@@H](N)Cc1ccc(O)cc1` came in with an inhibition constant Ki in data set [1] of 4.8 µM. In data set [2], this compound yielded a half-life of over 12 h.
As to `NC(=O)[C@H](Cc1ccccc1)NC(=O)[C@H](Cc1ccccc1)NC(=O)[C@H]1CCCC[C@H]1NC(=O)[C@@H](N)Cc1ccc(O)cc1`, in data set [1], the Ki was 0.812 µM. The half-life in data set [2] is over 12 h.
With `NC(=O)[C@H](Cc1ccccc1)NC(=O)[C@H](Cc1ccccc1)NC(=O)[C@@H]1CCCC[C@@H]1NC(=O)[C@@H](N)Cc1ccc(O)cc1`, in data set [1], the Ki is over 10 µM.
On to `NC(=O)[C@H](Cc1ccccc1)NC(=O)[C@H](Cc1c[nH]c2ccccc12)NC(=O)[C@H]1CCC[C@@H]1NC(=O)[C@@H](N)Cc1ccc(O)cc1`, for which the Ki in data set [1] is 3.08 µM.
Same read-out and setting: with `NC(=O)[C@H](Cc1ccccc1)NC(=O)[C@H](Cc1ccccc1)NC(=O)[C@@H]1CCCC[C@H]1NC(=O)[C@@H](N)Cc1ccc(O)cc1` the figure was 0.439 µM.
Same read-out and setting: with `NC(=O)[C@H](Cc1ccccc1)NC(=O)[C@H](Cc1c[nH]c2ccccc12)NC(=O)[C@@H]1CCCC[C@H]1NC(=O)[C@@H](N)Cc1ccc(O)cc1` the figure was over 10 µM.
In turn, `NC(=O)[C@H](Cc1ccccc1)NC(=O)[C@H](Cc1c[nH]c2ccccc12)NC(=O)[C@H]1CCCC[C@H]1NC(=O)[C@@H](N)Cc1ccc(O)cc1` came in with a Ki in data set [1] of 2.76 µM. This compound displayed a half-life in data set [2] of over 12 h.
For `NC(=O)[C@H](Cc1ccccc1)NC(=O)[C@H](Cc1ccccc1)NC(=O)[C@H]1CCCC[C@@H]1NC(=O)[C@@H](N)Cc1ccc(O)cc1`, the Ki in data set [1] is over 10 µM.
Same read-out and setting: with `NC(=O)[C@H](Cc1ccccc1)NC(=O)[C@H](Cc1ccccc1)NC(=O)[C@H]1CCC[C@@H]1NC(=O)[C@@H](N)Cc1ccc(O)cc1` the figure was 4.23 µM; with `NC(=O)[C@H](Cc1ccccc1)NC(=O)[C@H](Cc1c[nH]c2ccccc12)NC(=O)[C@H]1CCCC[C@@H]1NC(=O)[C@@H](N)Cc1ccc(O)cc1`, 9.62 µM.
Still for that read-out and setting: with `NC(=O)[C@H](Cc1ccccc1)NC(=O)[C@H](Cc1c[nH]c2ccccc12)NC(=O)[C@@H]1CCCC[C@@H]1NC(=O)[C@@H](N)Cc1ccc(O)cc1` the figure was over 10 µM.
On the same count and under the same terms, with `NC(=O)[C@H](Cc1ccccc1)NC(=O)[C@H](Cc1c[nH]c2ccccc12)NC(=O)[C@@H]1CCC[C@@H]1NC(=O)[C@@H](N)Cc1ccc(O)cc1` the figure was over 10 µM; with `NC(=O)[C@H](Cc1ccccc1)NC(=O)[C@H](Cc1ccccc1)NC(=O)[C@@H]1CCC[C@H]1NC(=O)[C@@H](N)Cc1ccc(O)cc1`, 1.41 µM.
Regarding `NC(=O)[C@H](Cc1ccccc1)NC(=O)[C@H](Cc1c[nH]c2ccccc12)NC(=O)[C@H]1CCC[C@H]1NC(=O)[C@@H](N)Cc1ccc(O)cc1`, affinity in data set [1] was put at a Ki of 1.34 µM. Further, the half-life in data set [2] is over 12 h.
Take `NC(=O)[C@H](Cc1ccccc1)NC(=O)[C@H](Cc1c[nH]c2ccccc12)NC(=O)[C@@H]1CCC[C@H]1NC(=O)[C@@H](N)Cc1ccc(O)cc1`: the affinity in data set [1], expressed as Ki, was 0.67 µM.
Regarding `NC(=O)[C@H](Cc1ccccc1)NC(=O)[C@H](Cc1ccccc1)NC(=O)[C@@H]1CCCN1C(=O)[C@@H](N)Cc1ccc(O)cc1` [ENDOMORPHIN 2], in the data set filed under Rattus norvegicus, the t1/2 is 3.8 h.
As to `NC(=O)[C@H](Cc1ccccc1)NC(=O)[C@H](Cc1c[nH]c2ccccc12)NC(=O)[C@@H]1CCCN1C(=O)[C@@H](N)Cc1ccc(O)cc1` [ENDOMORPHIN-1], in the data set filed under Rattus norvegicus, the t1/2 came to 4.9 h.
